Laboratory results: PubChem BioAssay
Inconclusive results are not listed.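 The calls were made as follows, unless noted: active = RAM network inhibition above 8.4% in each of two replicates, 3 SD over the compound average; inconclusive = above 8.4% inhibition in only one replicate; inactive = 8.4% inhibition or less in each replicate.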

Experiments:
[1] = OD615 S. cerevisiae growth inhibition, permissive medium, pilot counter-assay, permissive growth control for S. cerevisiae lifespan shortening project (AID 705;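 active = growth inhibition above 25% in both replicates, a cutoff set 3 SD above the mean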); conditions: OD615, 24 h, at 10 µM, hits give high values
In short: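 assay system = Saccharomyces cerevisiae strain carrying genetically modified DeaD replicative-lifespan system | medium = SC raffinose/galactose permissive medium | dosing = 10 µM single dose, 0.25% DMSO | schedule = 24 h compound exposure at 30 °C after 4 h pre-growth | measured by = OD at 615 nm | read-out basis = growth inhibition from lowered OD615 after 24 h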

[2] = Restrictive medium S. cerevisiae growth inhibition, OD615, pilot screen of yeast lifespan reduction project, restrictive growth control (AID 706;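 active = growth inhibition above a set limit, 3 SD over mean compound inhibition, in both replicates, cut at about 43% in these data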;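 also: modified DeaD lifespan yeast strain shifted to restrictive glucose medium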); conditions: OD615, 48 h, at 10 µM, hits give high values
In short: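 Buffer or medium: CSMM-D glucose medium. Material: genetically modified Saccharomyces cerevisiae, DeaD replicative lifespan assay strain. Times: 48 h compound exposure at 30 °C. Measured by: optical density at 615 nm.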

[3] = viability gain of MRP-1-high H69AR cells under doxorubicin, pilot screen, MRP-1 activator project, CellTiter-Glo, duplicate (AID 807;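 active = viability increase at or above a cutoff of the median across tested compounds plus 3 SD, cut at about 8.5% in these data, passing the limit was not always enough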;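 also: compound pretreatment 18-22 h then 72 h combined with doxorubicin; 0% = doxorubicin alone and 100% = vehicle without doxorubicin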); conditions: H69AR viability with doxorubicin, CellTiter-Glo luminescence; at 10 µM; hits give high values
[4] = growth suppression of beta-catenin knockout HCT116, pilot screen, human colon tumor cells (AID 823;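 active = cell viability at or below a set limit in both duplicate runs, the limit being the all-compound median minus 4 SD, cut at about 23% in these data, passing the limit was not always enough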;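 also: 0% = wells killed by 20 µM Hyamine and 100% = untreated DMSO cell wells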); conditions: CellTiter-Glo, 60 h, at 10 µM, hits give low values
[5] = growth suppression of PTEN-deleted HCT116, pilot screen, cell-based, HCT116 clonal line, CellTiter-Glo (AID 824;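 active = viability at or below 27.92% in each of two runs, the all-compound median minus 4 SD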;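 also: 0% = 20 µM Hyamine control and 100% = vehicle cell control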); conditions: 60 h, at 10 µM, hits give low values
[6] = inhibitors of the yeast RAM network, pilot screen, dse1pr::URA3 reporter, 5-FOA selection (AID 869;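 active = inhibition over a set limit, the all-compound mean plus 3 SD, in both replicate runs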;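 also: 0% = DMSO wells with no growth and 100% = 10 µM 1-NA-PP1 with full growth; RAM network block rescues cells from 5-FOA so hits raise OD615 growth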); conditions: S. cerevisiae dse1pr::URA3 5-FOA growth, OD615, 2 d; at 10 µM; hits give high values; strain carries analog-sensitive mutant Cbk1 kinase
[7] = RAM signaling pathway blockade in yeast – S. cerevisiae, Pdr1DBD-CYC8 efflux-inhibited sensitized strain, primary screen (AID 1298);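 also: 0% = DMSO untreated cells without growth and 100% = 10 µM 1-NA-PP1 full growth; higher means more yeast growth rescued from 5-FOA killing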; conditions: S. cerevisiae cbk1-as DSE1-URA3 strain, 5-FOA growth OD615, 2 d; at 50 µM; hits give high values

COc1cccc(N2C(=O)Nc3ccccc3C2(O)C(=O)NCc2ccc3c(c2)OCO3)c1 (stereo unspecified)
inactive: growth inhibition [1] -11.5% | growth inhibition [2] -8.59% | viability increase [3] -0.4% | viability [4] 95.9% | viability [5] 99.7% | inhibition [6] 0.51% | RAM network inhibition [7] 9.22%

COc1ccc(CC(=O)c2ccc(O)cc2O)cc1OC
inactive: growth inhibition [1] -6.46% | growth inhibition [2] -7.7% | viability increase [3] -3.53% | viability [4] 95.6% | viability [5] 89.2% | inhibition [6] 1.26% | RAM network inhibition [7] 2.27%

CN(C)c1ccc(C2N(c3ccc(Cl)cc3)C(=O)C3CCCN32)cc1 (stereo unspecified)
inactive: growth inhibition [1] -2.63% | growth inhibition [2] 6.78% | viability increase [3] -1.01% | viability [4] 98.1% | viability [5] 98.7% | inhibition [6] 2.37% | RAM network inhibition [7] 1.57%

C=CCn1cc(C(=O)N2CCN(C)CC2)c(=O)c2cc(S(=O)(=O)N3CCCC3)ccc21
inactive: growth inhibition [1] -6.54% | growth inhibition [2] -12.6% | viability increase [3] -0.09% | viability [4] 105% | viability [5] 106% | inhibition [6] 0.73% | RAM network inhibition [7] 3.9%

CCOCCCNC(=O)C(c1ccc(OC)cc1)N(Cc1ccc2c(c1)OCO2)C(=O)CNC(C)=O (stereo unspecified)
inactive: growth inhibition [1] -6.78% | growth inhibition [2] 3.73% | viability increase [3] 2.19% | viability [4] 104% | viability [5] 107% | inhibition [6] 1.34% | RAM network inhibition [7] 4.4%

COc1ccc2c(c1OC)C(=O)OC2Nc1ccccn1 (stereo unspecified)
inactive: growth inhibition [1] 10.3% | growth inhibition [2] -7.84% | viability increase [3] -2.18% | viability [4] 102% | viability [5] 99.7% | inhibition [6] 1.34% | RAM network inhibition [7] 1.17%

c1ccc(Nc2nc3ccccc3n3cnnc23)cc1
inactive: growth inhibition [1] -1.27% | growth inhibition [2] 10.2% | viability increase [3] -5.23% | viability [4] 86.1% | viability [5] 84.6% | inhibition [6] 2.09% | RAM network inhibition [7] -0.58%

O=C(NCCCN1CCOCC1)c1ccc(CS(=O)(=O)c2ccc(Br)cc2)o1
inactive: growth inhibition [1] -9.31% | growth inhibition [2] -11% | viability increase [3] -0.56% | viability [4] 99.8% | viability [5] 96.2% | inhibition [6] 2.23% | RAM network inhibition [7] 3.6%

COCCCNC(=O)Cn1ncc2ccsc2c1=O
inactive: growth inhibition [1] -4.86% | growth inhibition [2] 3.33% | viability increase [3] 1.3% | viability [4] 107% | viability [5] 101% | inhibition [6] -0.05% | RAM network inhibition [7] -0.97%

Cc1ccc(/C(O)=C2/C(=O)C(=O)N(CCN3CCOCC3)C2c2cccnc2)cc1 (stereo unspecified)
inactive: growth inhibition [1] 6.32% | growth inhibition [2] 4.34% | viability increase [3] 0.49% | viability [4] 93.5% | viability [5] 102% | inhibition [6] -0.11% | RAM network inhibition [7] 0.7%

COc1ccc(OC)c2[nH]c(=O)c(CCNC(C)=O)cc12
inactive: growth inhibition [1] -6.6% | growth inhibition [2] 3.73% | viability increase [3] -0.39% | viability [4] 109% | viability [5] 104% | inhibition [6] 2.21% | RAM network inhibition [7] 1.88%

COc1ccc(S(=O)(=O)Cc2ccc(C(=O)NCc3cccs3)o2)cc1
inactive: growth inhibition [1] -2.92% | growth inhibition [2] -21.2% | viability increase [3] -4.71% | viability [4] 94.7% | viability [5] 87.1% | inhibition [6] 1.21% | RAM network inhibition [7] 3.04%

CC(C)COC(=O)C1C2C=CC3(CN(C4CCCC4)C(=O)C13)O2 (stereo unspecified)
inactive: growth inhibition [1] -14.1% | growth inhibition [2] -0.515% | viability increase [3] -1.25% | viability [4] 107% | viability [5] 92.8% | inhibition [6] 2.07% | RAM network inhibition [7] 2.04%

CC(=O)c1cccc(NC(=O)C2CCCN(S(=O)(=O)c3cccc4cccnc34)C2)c1 (stereo unspecified)
inactive: growth inhibition [1] -10.5% | growth inhibition [2] -5.17% | viability increase [3] -2.34% | viability [4] 83.5% | viability [5] 73.7% | inhibition [6] 2.18% | RAM network inhibition [7] 4.5%

COc1ccc(OCCSc2nnc(-c3ccccc3)n2N)cc1
inactive: growth inhibition [1] -2.49% | growth inhibition [2] -12.7% | viability increase [3] 0.25% | viability [4] 89.8% | viability [5] 92.5% | inhibition [6] 1.27% | RAM network inhibition [7] 5.07%

COc1ccc(CCN2CC(C#N)=C3c4cc(OC)c(OC)cc4CCN3C2)cc1OC
inactive: growth inhibition [1] -2.16% | growth inhibition [2] 3.84% | viability increase [3] -4.7% | viability [4] 99.5% | viability [5] 95.4% | inhibition [6] -0.455% | RAM network inhibition [7] -0.37%

CCn1c(SCC(=O)Nc2ccccc2C(=O)OC)nc2c1c(=O)n(C)c(=O)n2C
inactive: growth inhibition [1] -6.03% | growth inhibition [2] -4.93% | viability increase [3] -3.55% | viability [4] 92% | viability [5] 86.6% | inhibition [6] 3.68% | RAM network inhibition [7] 5.2%

COc1cccc(N2CCN(C3CC(=O)N(c4ccc(Cl)cc4)C3=O)CC2)c1 (stereo unspecified)
inactive: growth inhibition [1] -8.98% | growth inhibition [2] -2.62% | viability increase [3] -0.33% | viability [4] 96.2% | viability [5] 91.6% | inhibition [6] 0.57% | RAM network inhibition [7] 5.46%

Cc1ccc(NS(=O)(=O)c2ccc3c(c2)oc(=O)n3C)cc1F
inactive: growth inhibition [1] -11% | growth inhibition [2] -10.8% | viability increase [3] 0.32% | viability [4] 89.1% | viability [5] 86.1% | inhibition [6] 1.1% | RAM network inhibition [7] 3.85%

CCCNC(=O)Cc1cc(=O)[nH]c(=O)[nH]1
inactive: growth inhibition [1] -14.4% | growth inhibition [2] -17.8% | viability increase [3] 0.56% | viability [4] 105% | viability [5] 101% | inhibition [6] 1.33% | RAM network inhibition [7] 1.73%

COc1ccc(C(=O)N2CCC(C(=O)Nc3ccc(OC)c(OC)c3)CC2)cc1
inactive: growth inhibition [1] -6.75% | growth inhibition [2] -8.78% | viability increase [3] -0.38% | viability [4] 89.7% | viability [5] 89% | inhibition [6] 1.28% | RAM network inhibition [7] 2.4%

Cn1cnnc1SCC(=O)c1ccc2c(c1)CCCC2
inactive: growth inhibition [1] -1.79% | growth inhibition [2] 12.5% | viability increase [3] -1.07% | viability [4] 105% | viability [5] 96.6% | inhibition [6] 0.17% | RAM network inhibition [7] 4.35%

COc1cc(NC(=O)CN2CC(c3ccccc3)CC2=O)cc(OC)c1 (stereo unspecified)
inactive: growth inhibition [1] -20.8% | growth inhibition [2] -10.4% | viability increase [3] 0.18% | viability [4] 100% | viability [5] 99.4% | inhibition [6] 1.27% | RAM network inhibition [7] 1.83%

CS(=O)(=O)N1CCN(Cc2ccccc2C(F)(F)F)CC1
inactive: growth inhibition [1] -19.1% | growth inhibition [2] -5.12% | viability increase [3] 0.93% | viability [4] 91.1% | viability [5] 94% | inhibition [6] -0.185% | RAM network inhibition [7] 6.47%

CCOc1ccc(C2c3c(oc4ccccc4c3=O)C(=O)N2c2ccccn2)cc1OC (stereo unspecified)
inactive: growth inhibition [1] -15.4% | growth inhibition [2] -25.5% | viability increase [3] -4.13% | viability [4] 92.3% | viability [5] 96.2% | inhibition [6] 1.44% | RAM network inhibition [7] 1.32%

Cc1ccc(-c2cc(C(F)(F)F)n3ncc(C(=O)NCc4ccco4)c3n2)cc1
inactive: growth inhibition [1] -5.88% | growth inhibition [2] -12.6% | viability increase [3] -5.85% | viability [4] 74% | viability [5] 75.4% | inhibition [6] 2.67% | RAM network inhibition [7] 3.41%

C=CCOC(=O)C1=C(C)N=C2SCCC(=O)N2C1c1ccc(OC(=O)c2ccco2)cc1 (stereo unspecified)
inactive: growth inhibition [1] 5.35% | growth inhibition [2] 24.3% | viability increase [3] -0.72% | viability [4] 94.2% | viability [5] 85.8% | inhibition [6] 1.94% | RAM network inhibition [7] 5.69%

CC1(C)CC(=O)c2c(Cc3ccccc3)n[nH]c2C1
inactive: growth inhibition [1] 0.375% | growth inhibition [2] -8.27% | viability increase [3] -1.7% | viability [4] 98.3% | viability [5] 90.5% | inhibition [6] 2.2% | RAM network inhibition [7] -0.11%

Cc1cc(N2C(=O)C3CC=CCC3C2=O)cc(C)c1Br (stereo unspecified)
inactive: growth inhibition [1] -3.4% | growth inhibition [2] -11.6% | viability increase [3] -1.05% | viability [4] 95.5% | viability [5] 95.2% | inhibition [6] 2.22% | RAM network inhibition [7] 6.44%

Cc1cc(NC(=O)c2cc(CC(C)C)on2)no1
inactive: growth inhibition [1] -5.71% | growth inhibition [2] -12.5% | viability increase [3] -1.75% | viability [4] 106% | viability [5] 94.5% | inhibition [6] 0.67% | RAM network inhibition [7] 6.04%

O=C1C(Cl)=C(N2CCOCC2)C(=O)N1c1ccccc1Cl
inactive: growth inhibition [1] -8.11% | growth inhibition [2] -4.76% | viability increase [3] -2.16% | viability [4] 99.2% | viability [5] 103% | inhibition [6] 0.045% | RAM network inhibition [7] 4.96%

Cc1occc1C(=O)Nc1nnc(-c2ccncc2)s1
inactive: growth inhibition [1] 4.81% | growth inhibition [2] 5.91% | viability increase [3] -0.28% | viability [4] 100% | viability [5] 104% | inhibition [6] 0.705% | RAM network inhibition [7] -1.3%

CCCS(=O)(=O)c1nc(S(=O)(=O)c2ccc(C)cc2)c(NCCN2CCOCC2)s1
inactive: growth inhibition [1] -8.93% | growth inhibition [2] -6.58% | viability increase [3] -0.11% | viability [4] 93.7% | viability [5] 86.7% | inhibition [6] 1.04% | RAM network inhibition [7] 6.38%
